# According to ChEMBL document CHEMBL2384906, “Biological activity, design, synthesis and structure activity relationship of some novel derivatives of curcumin containing sulfonamides” (Eur J Med Chem, 2013):
# Calls of active or inactive are those of the source. The rule behind the calls is not given here.
# Experiments:
# [1] = system: Pseudomonas aeruginosa; assay: Antimicrobial activity against Pseudomonas aeruginosa ATCC 15499 assessed as diameter of inhibition zone at 20 uM after 24 hrs by Kirby -Baur disc diffusion method; assay type: functional; details: ATCC 15499, 24 h, read-out: DIZ
# Method in brief: (§1)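 Kirby-Bauer disc diffusion was used. Acetone stocks (160 µM) were serially doubled down to 80, 40 and 20 µM. 4 µL of each went onto 5 mm sterile paper discs, which were dried 30 min at 50 °C. Inoculum was 1.5 × 10⁸ CFU/mL diluted to 3 × 10² CFU/mL, and 50 µL was spread on Mueller-Hinton agar. After 24 h at 37 °C the inhibition-zone diameter was measured. Ciprofloxacin served as positive control.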
# [2] = system: Trichoderma viride; assay: Antifungal activity against Trichoderma viride MTCC 1107 assessed as zone of inhibition at 80 uM after 48 hrs by disc diffusion method; assay type: functional; details: MTCC 1107, 48 h, read-out: IZ
# Method in brief: (§2)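 Spores from 4-day potato dextrose agar cultures, suspended in sterile water at 1.5 × 10⁵ CFU/mL. 0.2 mL was spread on potato dextrose agar. 5 mm filter-paper discs soaked with test compound were laid on the lawn. Incubation was 48 h at 28 °C, then the inhibition zone was measured in mm. Fluconazole was the positive control and acetone the negative control.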
# [3] = system: Pseudomonas aeruginosa; assay: Antimicrobial activity against Pseudomonas aeruginosa ATCC 15499 assessed as diameter of inhibition zone at 80 uM after 24 hrs by Kirby -Baur disc diffusion method; assay type: functional; details: ATCC 15499, 24 h, read-out: DIZ; method in brief: as §1
# [4] = system: Bacillus cereus; assay: Antimicrobial activity against Bacillus cereus MTCC 7350 assessed as diameter of inhibition zone at 40 uM after 24 hrs by Kirby -Baur disc diffusion method; assay type: functional; details: MTCC 7350, 24 h, read-out: DIZ; method in brief: as §1
# [5] = system: Curvularia lunata; assay: Antifungal activity against Curvularia lunata MTCC 581 assessed as zone of inhibition at 20 uM after 48 hrs by disc diffusion method; assay type: functional; details: MTCC 581, 48 h, read-out: IZ; method in brief: as §2
# [6] = system: Aspergillus niger; assay: Antifungal activity against Aspergillus niger MTCC 1108 assessed as zone of inhibition at 20 uM after 48 hrs by disc diffusion method; assay type: functional; details: MTCC 1108, 48 h, read-out: IZ; method in brief: as §2
# [7] = system: Curvularia lunata; assay: Antifungal activity against Curvularia lunata MTCC 581 after 48 hrs; assay type: functional; details: MTCC 581, 48 h
# [8] = system: Escherichia coli; assay: Antimicrobial activity against Escherichia coli ATCC 35218 assessed as diameter of inhibition zone at 80 uM after 24 hrs by Kirby -Baur disc diffusion method; assay type: functional; details: ATCC 35218, 24 h, read-out: DIZ; method in brief: as §1
# [9] = system: Staphylococcus aureus; assay: Antimicrobial activity against Staphylococcus aureus ATCC 11632 assessed as diameter of inhibition zone at 80 uM after 24 hrs by Kirby -Baur disc diffusion method; assay type: functional; details: ATCC 11632, 24 h, read-out: DIZ; method in brief: as §1
# [10] = system: QG-56; assay: Cytotoxicity against human QG56 cells after 24 hrs by MTT assay; assay type: functional, cell-based
# Method in brief: (§3)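 The MTT assay seeded 5 × 10⁴ cells per well and grew them 24 h in RPMI 1640 with compound at 2.5–200 µM. Medium without cells was the blank and adriamycin the positive control. MTT was added for 4 h at 37 °C, formazan was solubilised, and absorbance was read at 570 nm. IC50 is the concentration that cuts viability 50% against untreated cells.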
# [11] = system: Salmonella typhi; assay: Antimicrobial activity against Salmonella typhi ATCC 23564 assessed as diameter of inhibition zone at 40 uM after 24 hrs by Kirby -Baur disc diffusion method; assay type: functional, Salmonella enterica subsp. enterica serovar Typhi; details: Salmonella enterica, ATCC 23564, 24 h; read-out: DIZ
# [12] = system: Pseudomonas aeruginosa; assay: Antimicrobial activity against Pseudomonas aeruginosa ATCC 15499 assessed as diameter of inhibition zone at 40 uM after 24 hrs by Kirby -Baur disc diffusion method; assay type: functional; details: ATCC 15499, 24 h, read-out: DIZ; method in brief: as §1
# [13] = system: Salmonella typhi; assay: Antimicrobial activity against Salmonella typhi ATCC 23564 assessed as diameter of inhibition zone at 20 uM after 24 hrs by Kirby -Baur disc diffusion method; assay type: functional, Salmonella enterica subsp. enterica serovar Typhi; details: Salmonella enterica, ATCC 23564, 24 h; read-out: DIZ
# [14] = system: Salmonella typhi; assay: Antimicrobial activity against Salmonella typhi ATCC 23564 assessed as diameter of inhibition zone at 80 uM after 24 hrs by Kirby -Baur disc diffusion method; assay type: functional, Salmonella enterica subsp. enterica serovar Typhi; details: Salmonella enterica, ATCC 23564, 24 h; read-out: DIZ
# [15] = system: Curvularia lunata; assay: Antifungal activity against Curvularia lunata MTCC 581 assessed as zone of inhibition at 40 uM after 48 hrs by disc diffusion method; assay type: functional; details: MTCC 581, 48 h, read-out: IZ; method in brief: as §2
# [16] = system: HepG2; assay: Cytotoxicity against human HepG2 cells after 24 hrs by MTT assay; assay type: functional, cell-based; method in brief: as §3
# [17] = system: Aspergillus flavus; assay: Antifungal activity against Aspergillus flavus MTCC 1021 assessed as zone of inhibition at 80 uM after 48 hrs by disc diffusion method; assay type: functional; details: MTCC 1021, 48 h, read-out: IZ; method in brief: as §2
# [18] = system: Aspergillus niger; assay: Antifungal activity against Aspergillus niger MTCC 1108 assessed as zone of inhibition at 40 uM after 48 hrs by disc diffusion method; assay type: functional; details: MTCC 1108, 48 h, read-out: IZ; method in brief: as §2
# [19] = system: Salmonella typhi; assay: Antimicrobial activity against Salmonella typhi ATCC 23564 after 24 hrs by broth micro serial dilution method; assay type: functional, Salmonella enterica subsp. enterica serovar Typhi; details: Salmonella enterica, ATCC 23564, 24 h
# [20] = system: Aspergillus niger; assay: Antifungal activity against Aspergillus niger MTCC 1108 assessed as zone of inhibition at 80 uM after 48 hrs by disc diffusion method; assay type: functional; details: MTCC 1108, 48 h, read-out: IZ; method in brief: as §2
# [21] = system: Bacillus cereus; assay: Antimicrobial activity against Bacillus cereus MTCC 7350 after 24 hrs by broth micro serial dilution method; assay type: functional; details: MTCC 7350, 24 h
# Method in brief: (§4)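 This was broth microdilution in autoclaved Mueller-Hinton broth. 150 µL of compound per well was serially diluted […], and 50 µL of test organism was added. Plates were incubated 24 h at 37 °C and optical density was read.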
# [22] = system: Staphylococcus aureus; assay: Antimicrobial activity against Staphylococcus aureus ATCC 11632 assessed as diameter of inhibition zone at 40 uM after 24 hrs by Kirby -Baur disc diffusion method; assay type: functional; details: ATCC 11632, 24 h, read-out: DIZ; method in brief: as §1
# [23] = system: Escherichia coli; assay: Antimicrobial activity against Escherichia coli ATCC 35218 assessed as diameter of inhibition zone at 20 uM after 24 hrs by Kirby -Baur disc diffusion method; assay type: functional; details: ATCC 35218, 24 h, read-out: DIZ; method in brief: as §1
# [24] = system: Aspergillus niger; assay: Antifungal activity against Aspergillus niger MTCC 1108 after 48 hrs; assay type: functional; details: MTCC 1108, 48 h
# [25] = system: Aspergillus flavus; assay: Antifungal activity against Aspergillus flavus MTCC 1021 after 48 hrs; assay type: functional; details: MTCC 1021, 48 h
# [26] = system: Trichoderma viride; assay: Antifungal activity against Trichoderma viride MTCC 1107 after 48 hrs; assay type: functional; details: MTCC 1107, 48 h
# [27] = system: HeLa; assay: Cytotoxicity against human HeLa cells after 24 hrs by MTT assay; assay type: functional, cell-based; method in brief: as §3
# [28] = system: HCT-116; assay: Cytotoxicity against human HCT116 cells after 24 hrs by MTT assay; assay type: functional, cell-based; method in brief: as §3
# [29] = system: Trichoderma viride; assay: Antifungal activity against Trichoderma viride MTCC 1107 assessed as zone of inhibition at 40 uM after 48 hrs by disc diffusion method; assay type: functional; details: MTCC 1107, 48 h, read-out: IZ; method in brief: as §2
# [30] = system: Staphylococcus aureus; assay: Antimicrobial activity against Staphylococcus aureus ATCC 11632 after 24 hrs by broth micro serial dilution method; assay type: functional; details: ATCC 11632, 24 h; method in brief: as §4
# [31] = system: Trichoderma viride; assay: Antifungal activity against Trichoderma viride MTCC 1107 assessed as zone of inhibition at 20 uM after 48 hrs by disc diffusion method; assay type: functional; details: MTCC 1107, 48 h, read-out: IZ; method in brief: as §2
# [32] = system: Aspergillus flavus; assay: Antifungal activity against Aspergillus flavus MTCC 1021 assessed as zone of inhibition at 40 uM after 48 hrs by disc diffusion method; assay type: functional; details: MTCC 1021, 48 h, read-out: IZ; method in brief: as §2
# [33] = system: Escherichia coli; assay: Antimicrobial activity against Escherichia coli ATCC 35218 assessed as diameter of inhibition zone at 40 uM after 24 hrs by Kirby -Baur disc diffusion method; assay type: functional; details: ATCC 35218, 24 h, read-out: DIZ; method in brief: as §1
# [34] = system: Mus musculus; assay: Antiinflammatory activity in mouse assessed as inhibition of carrageenan-induced increase in paw volume at 200 mg/kg administered 1 hr prior to carrageenan challenge measured after 3 hrs relative to control; assay type: functional
# Method in brief: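 Mice were fasted 2 h and placed in groups of five. Controls received saline i.p. Phenylbutazone was given at 100 mg/kg i.p., curcumin at 200 mg/kg i.p., and derivatives at 200 mg/kg. After 1 h, 0.1 mL of 1% carrageenan in saline was injected subplantar into the right hind paw. Paw volume was followed by plethysmometer for 3 h, and % inhibition was calculated as (Vc − Vt)/Vc × 100.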
# [35] = system: Curvularia lunata; assay: Antifungal activity against Curvularia lunata MTCC 581 assessed as zone of inhibition at 80 uM after 48 hrs by disc diffusion method; assay type: functional; details: MTCC 581, 48 h, read-out: IZ; method in brief: as §2
# [36] = system: Escherichia coli; assay: Antimicrobial activity against Escherichia coli ATCC 35218 after 24 hrs by broth micro serial dilution method; assay type: functional; details: ATCC 35218, 24 h; method in brief: as §4
# [37] = system: Bacillus cereus; assay: Antimicrobial activity against Bacillus cereus MTCC 7350 assessed as diameter of inhibition zone at 80 uM after 24 hrs by Kirby -Baur disc diffusion method; assay type: functional; details: MTCC 7350, 24 h, read-out: DIZ; method in brief: as §1
# [38] = system: Bacillus cereus; assay: Antimicrobial activity against Bacillus cereus MTCC 7350 assessed as diameter of inhibition zone at 20 uM after 24 hrs by Kirby -Baur disc diffusion method; assay type: functional; method in brief: as §1
# [39] = system: Staphylococcus aureus; assay: Antimicrobial activity against Staphylococcus aureus ATCC 11632 assessed as diameter of inhibition zone at 20 uM after 24 hrs by Kirby -Baur disc diffusion method; assay type: functional; details: ATCC 11632, 24 h, read-out: DIZ; method in brief: as §1
# [40] = system: Pseudomonas aeruginosa; assay: Antimicrobial activity against Pseudomonas aeruginosa ATCC 15499 after 24 hrs by broth micro serial dilution method; assay type: functional; details: ATCC 15499, 24 h; method in brief: as §4
# [41] = system: Aspergillus flavus; assay: Antifungal activity against Aspergillus flavus MTCC 1021 assessed as zone of inhibition at 20 uM after 48 hrs by disc diffusion method; assay type: functional; method in brief: as §2
structure (smiles),measurement,setting,value
COc1cc(/C=C/C(O)=C/C(/C=C/c2ccc(O)c(OC)c2)=N/c2ccc(S(=O)(=O)Nc3nc(C)cc(C)n3)cc2)ccc1O,zone of inhibition at 20 µM,[1],10 mm
same,zone of inhibition at 80 µM,[2],22 mm
same,zone of inhibition at 80 µM,[3],19 mm
same,zone of inhibition at 40 µM,[4],9 mm
same,zone of inhibition at 20 µM,[5],12 mm
same,zone of inhibition at 20 µM,[6],12 mm
same,MIC,[7],20 µM
same,zone of inhibition at 80 µM,[8],23 mm
same,zone of inhibition at 80 µM,[9],22 mm
same,IC50,[10],50 µM
same,zone of inhibition at 40 µM,[11],14 mm
same,zone of inhibition at 40 µM,[12],16 mm
same,zone of inhibition at 20 µM,[13],10 mm
same,zone of inhibition at 80 µM,[14],17 mm
same,zone of inhibition at 40 µM,[15],16 mm
same,IC50,[16],25 µM
same,zone of inhibition at 80 µM,[17],11 mm
same,zone of inhibition at 40 µM,[18],14 mm
same,MIC,[19],20 µM
same,zone of inhibition at 80 µM,[20],16 mm
same,MIC,[21],20 µM
same,zone of inhibition at 40 µM,[22],18 mm
same,zone of inhibition at 20 µM,[23],21 mm
same,MIC,[24],20 µM
same,MIC,[25],> 80 µM
same,MIC,[26],20 µM
same,IC50,[27],25 µM
same,IC50,[28],25 µM
same,zone of inhibition at 40 µM,[29],19 mm
same,MIC,[30],20 µM
same,zone of inhibition at 20 µM,[31],18 mm
same,zone of inhibition at 40 µM,[32],9 mm
same,zone of inhibition at 40 µM,[33],21 mm
same,inhibition in vivo at 200 mg/kg,[34],38.7%
same,zone of inhibition at 80 µM,[35],19 mm
same,MIC,[36],20 µM
same,zone of inhibition at 80 µM,[37],12 mm
same,diameter of the inhibition zone (DIZ),[38],inactive
same,zone of inhibition at 20 µM,[39],16 mm
same,MIC,[40],20 µM
same,inhibition zone (IZ),[41],inactive
